Measurements of several laboratories.
Lines come from different studies, so protocols differ.
Medium: plasma

Compound	test system	setting	AUC(0-inf)
CC(C)[C@](O)(c1ccc2cc(OC(F)F)c(OC(F)F)cc2c1)c1c[nH]nn1	female human	oral, 450 mg, single dose	31100 ng·h/mL
O=C(/C=C/c1cccc(S(=O)(=O)Nc2ccccc2)c1)NO	human	intravenous, 1900 mg/m², patients	72800 ng·h/mL
CC(C)(Sc1ccncc1-c1ccc(C#N)c2ccccc12)C(=O)O	male human	oral, 5 mg, single dose, fasted, healthy volunteers	121 ng·h/mL
CCOc1ccc(Cc2cc([C@@H]3S[C@H](CO)[C@@H](O)[C@H](O)[C@H]3O)c(OC)cc2C)cc1	male human	oral, 5 mg, single dose, fasted	2010 ng·h/mL
CCc1nc2c(C)cc(N3CCN(CC(=O)N4CC(O)C4)CC3)cn2c1N(C)c1nc(-c2ccc(F)cc2)c(C#N)s1	human	oral, 1000 mg, fed, healthy volunteers	71400 ng·h/mL
C[C@@H](Oc1ccc(S(C)(=O)=O)cc1C(=O)N1C[C@@H]2C[C@]2(c2cc(C(F)(F)F)on2)C1)C(F)(F)F	human	oral, 25 mg, fasted, tablet	9.17 µM·h
C=C(F)C(=O)N1CCN(c2nc(OC[C@@H]3CCCN3C)nc3c2CCN(c2cccc4cccc(Cl)c24)C3)C[C@@H]1CC#N	human	oral, 600 mg, single dose, fasted	37100 ng·h/mL
Cn1cc(-c2ccc(S(=O)(=O)[C@@H]3C[C@@H](C(=O)NC4(C#N)CC4)N(C(=O)C4(C(F)(F)F)CC4)C3)c(C(F)(F)F)c2)cn1	human	oral, 100 mg, single dose, fed	12600 ng·h/mL
CO[C@H]1/C=C\C=C(/C)C(=O)NC2=CC(=O)C(NCCN(C)C)=C(C[C@@H](C)C[C@H](OC)[C@H](O)[C@@H](C)/C=C(\C)[C@@H]1OC(N)=O)C2=O	human	intravenous, 12 mg/m², patients, infusion	1220 ng·h/mL
C[C@@]1(c2cc(NC(=O)c3ccc(C#N)cn3)ccc2F)C=CSC(N)=N1	human	oral, 30 mg, single dose	2550 ng·h/mL
COc1ccc([C@@H]2CN(C(=O)[C@@H](O)CO)C[C@@]2(C)[C@@H](C)O)cc1OC1CN(c2ccc(C)cn2)C1	human	oral, 0.5 mg, single dose, healthy volunteers	211 ng·h/mL
COc1ccc(-n2nc(C(N)=O)c3c2C(=O)N(c2ccc(N4CCCCC4=O)cc2)CC3)cc1	human	oral, 10 mg, single dose, healthy volunteers	2530 ng·h/mL
CO[C@H]1CC[C@H](N2C(=O)CNc3ncc(-c4ccc(C(C)(C)O)nc4)nc32)CC1	human	oral, 60 mg, patients	2070 ng·h/mL
CCCOc1ccc([C@H]2CNC(=O)N2c2ccc3[nH]cnc3c2)cc1	human	oral, 200 mg, fasted, healthy volunteers	2110 ng·h/mL
CC(C)n1cc(C#N)c2cc(-n3cc(C(=O)O)cn3)ccc21	human	oral, 200 mg, single dose, fasted, healthy volunteers	44300 ng·h/mL
CN(C)CCCNC(=O)/C(=C/CCCCC(=O)NO)COc1cccc2ccccc12	human	intravenous, 250 mg/m², single dose	37500 ng·h/mL
CC(C)(O)c1ccccc1-c1ccc2[nH]c(/C=C/c3ccc(C(F)(F)F)cc3)nc2c1	male human	oral, 30 mg, single dose, fasted	5690 ng·h/mL
CS(=O)(=O)CCC#N	human	oral, 1000 mg, single dose, fasted	930000 ng·h/mL
COc1ccc(-n2nc(C(N)=O)c3c2C(=O)N(c2ccc(N4CCCCC4=O)cc2)CC3)cc1	male human	oral, 50 mg, single dose	4740 ng·h/mL
Nc1ccc(-c2nc([C@H]3CCc4cc(-c5cc(Cl)ccc5-n5cnnn5)cc(=O)n43)c(F)[nH]2)c(F)n1	human	oral, 80 mg, single dose, fasted	17500 ng·h/mL
O=C(Nc1c(Cl)cncc1Cl)c1ccc(OC(F)F)c(OCC2CC2)c1	human	oral, 0.5 mg, single dose, fasted	65.1 ng·h/mL
COC(=O)N[C@@H](C)CNc1nccc(-c2cn(C(C)C)nc2-c2cc(Cl)cc(NS(C)(=O)=O)c2F)n1	human	oral, 50 mg, single dose	1880 ng·h/mL
CCCCC[C@H](O)CC[C@@H]1[C@H]2Cc3cccc(OCC(=O)O)c3C[C@H]2C[C@H]1O	human	inhaled, 36 µg, single dose, healthy volunteers	0.7 ng·h/mL
C[C@@H](Oc1ccc(S(C)(=O)=O)cc1C(=O)N1C[C@@H]2C[C@]2(c2cc(C(F)(F)F)on2)C1)C(F)(F)F	human	oral, 25 mg, single dose	12.2 µM·h
